The source made the active and inactive calls. No cut-off for these calls is given here.
Columns and labels:
HL-60(TB) [1] = experiment: Cytotoxicity against human HL-60(TB) cells after 48 hrs by SRB assay; assay type: functional; conditions: HL-60, 48 h
How it was run: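 NCI 60-cell-line screen, five-dose assay: cells in RPMI1640 (printed "PMI1640") with 5% fetal calf serum and 2 mM L-glutamine, pre-incubated 24 h before compound addition. Compound in DMSO at 10-4, 10-5, 10-6, 10^-7 and 10^-8 M; continuous 48 h exposure. Growth estimated by sulforhodamine B protein assay; log GI50, TGI and LC50 derived from dose-response.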

MDA-MB-435 [2] = experiment: Antitumor activity against human MDA-MB-435 cells implanted in mouse dosed qd for 4 days by formazan dye-based hollow fiber assay; assay type: functional, organism-based
How it was run: (§1)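 Cells grown inside polyvinylidene fluoride hollow fibers; each line implanted into both intraperitoneal and subcutaneous compartments in mice. Compound given ip at two doses on a QD x 4 schedule. Fibers then recovered and viable cell mass measured by formazan dye conversion. Scored 2 per dose giving ≥50% reduction in viable cell mass (%T/C 50).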

KM12 = experiment: Cytotoxicity against human KM12 cells assessed as cell growth at 10 uM after 48 hrs by SRB assay; assay type: functional; conditions: KM12, 48 h, read-out: Activity
How it was run: (§2)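 NCI primary single-dose screen at 10^-5 M against the full panel of about 60 human tumor cell lines. Cells were in RPMI-1640 with 5% fetal calf serum and 2 mM L-glutamine and preincubated 24 h. Compound was given in DMSO with 48 h exposure. Growth was estimated by sulforhodamine B protein assay.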

CAKI-1 = experiment: Cytotoxicity against human Caki1 cells assessed as cell growth at 10 uM after 48 hrs by SRB assay; assay type: functional; conditions: CAKI-1, 48 h, read-out: Activity
How it was run: (§3)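 NCI primary single-dose screen at 10^-5 M against the ~60 human tumour cell line panel. Cells grown in RPMI-1640 with 5% fetal calf serum and 2 mM L-glutamine and pre-incubated 24 h before compound addition. Compound added from DMSO solution with 48 h exposure. Growth read by sulforhodamine B protein staining.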

MDA-MB-231 = experiment: Antitumor activity against human MDA-MB-231 cells implanted in mouse dosed qd for 4 days by formazan dye-based hollow fiber assay; assay type: functional, organism-based; how it was run: as §1
OVCAR-4 = experiment: Cytotoxicity against human OVCAR4 cells after 48 hrs by SRB assay; assay type: functional; conditions: OVCAR-4, 48 h
How it was run: (§4)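 NCI five-dose screen on the ~60-line human tumor panel. Cells grown in RPMI-1640 with 5% fetal calf serum and 2 mM L-glutamine, seeded at line-dependent density and preincubated 24 h. Compound added from DMSO at 10-fold dilutions from 10^-4 to 10^-8 M, continuous exposure 48 h. Growth read by sulforhodamine B protein stain. GI50, TGI and LC50 derived per line.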

NCI-H460 [3] = experiment: Cytotoxicity against human NCI-H460 cells after 48 hrs by SRB assay; assay type: functional; conditions: NCI-H460, 48 h; how it was run: as §4
HT-29 = experiment: Cytotoxicity against human HT-29 cells assessed as cell growth at 10 uM after 48 hrs by SRB assay; assay type: functional; conditions: HT-29, 48 h, read-out: Activity; how it was run: as §3
NCI-H226 = experiment: Cytotoxicity against human NCI-H226 cells assessed as cell growth at 10 uM after 48 hrs by SRB assay; assay type: functional; conditions: NCI-H226, 48 h, read-out: Activity; how it was run: as §2
NCI-H460 [4] = experiment: Cytotoxicity against human NCI-H460 cells assessed as cell growth at 10 uM after 48 hrs by SRB assay; assay type: functional; conditions: NCI-H460, 48 h, read-out: Activity; how it was run: as §2
HL-60(TB) [5] = experiment: Cytotoxicity against human HL-60(TB) cells assessed as cell growth at 10 uM after 48 hrs by SRB assay; assay type: functional; conditions: HL-60, 48 h, read-out: Activity
How it was run: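 NCI primary one-dose screen at 10^-5 M against about 60 human tumor cell lines. Cells pre-incubated 24 h, then compound in DMSO added for 48 h. Cell growth read by sulforhodamine B protein assay.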

SK-MEL-28 = experiment: Cytotoxicity against human SK-MEL-28 cells assessed as cell growth at 10 uM after 48 hrs by SRB assay; assay type: functional; conditions: SK-MEL-28, 48 h, read-out: Activity
How it was run: (§5)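 NCI primary one-dose screen at 10^-5 M against the full panel of about 60 human tumour cell lines, run to the NCI Drug Evaluation Branch protocol.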

NCI-H522 = experiment: Antitumor activity against human NCI-H522 cells implanted in mouse dosed qd for 4 days by formazan dye-based hollow fiber assay; assay type: functional, organism-based; how it was run: as §1
PC-3 = experiment: Cytotoxicity against human PC3 cells assessed as cell growth at 10 uM after 48 hrs by SRB assay; assay type: functional; conditions: PC-3, 48 h, read-out: Activity; how it was run: as §2
HOP-62 = experiment: Cytotoxicity against human HOP62 cells after 48 hrs by SRB assay; assay type: functional; conditions: HOP-62, 48 h
How it was run: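 NCI ~60-line panel in RPMI-1640 with 5% fetal calf serum and 2 mM L-glutamine, pre-incubated 24 h. Compound in DMSO tested at five 10-fold concentrations (10^-4 to 10^-8 M) with 48 h continuous exposure. Growth measured by sulforhodamine B protein assay. GI50 (50% net growth inhibition), TGI (total inhibition) and LC50 (50% net cell death) derived from dose-response.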

MOLT-4 = experiment: Cytotoxicity against human MOLT4 cells after 48 hrs by SRB assay; assay type: functional; conditions: MOLT-4, 48 h; how it was run: as §4
HOP-92 = experiment: Cytotoxicity against human HOP92 cells assessed as cell growth at 10 uM after 48 hrs by SRB assay; assay type: functional; conditions: HOP-92, 48 h, read-out: Activity; how it was run: as §3
UO-31 = experiment: Cytotoxicity against human UO31 cells assessed as cell growth at 10 uM after 48 hrs by SRB assay; assay type: functional; conditions: UO-31, 48 h, read-out: Activity; how it was run: as §5
MDA-MB-435 [6] = experiment: Cytotoxicity against human MDA-MB-435 cells after 48 hrs by SRB assay; assay type: functional; conditions: MDA-MB-435, 48 h; how it was run: as §4
NCI/ADR-RES = experiment: Cytotoxicity against human NCI/ADR-RES cells assessed as cell growth at 10 uM after 48 hrs by SRB assay; assay type: functional; conditions: read-out: Activity; how it was run: as §2
RPMI-8226 = experiment: Cytotoxicity against human RPMI8226 cells assessed as cell growth at 10 uM after 48 hrs by SRB assay; assay type: functional; conditions: RPMI-8226, 48 h, read-out: Activity; how it was run: as §2
RXF 393 = experiment: Cytotoxicity against human RXF393 cells after 48 hrs by SRB assay; assay type: functional; conditions: RXF 393, 48 h; how it was run: as §4

CCc1ccc(-c2ccc(=O)n(-c3ccc(S(N)(=O)=O)cc3)n2)cc1
LC50 (HL-60(TB) [1]): > 100 µM
GI50 (HL-60(TB) [1]; read-out: GI50): 0.376 µM
GI50 (HL-60(TB) [1]; read-out: pGI50 (converted)): 0.38 µM
TGI (HL-60(TB) [1]; read-out: pTGI (converted)): 3.02 µM
Activity (MDA-MB-435 [2]): inactive
growth at 10 µM (KM12): 13.6%
growth at 10 µM (CAKI-1): 36.6%
Activity (MDA-MB-231): inactive
LC50 (OVCAR-4): > 100 µM
GI50 (OVCAR-4; read-out: GI50): > 100 µM
GI50 (OVCAR-4; read-out: pGI50 (converted)): > 100 µM
TGI (OVCAR-4; read-out: pTGI): > 100 µM
LC50 (NCI-H460 [3]): 63.1 µM
GI50 (NCI-H460 [3]; read-out: GI50): 0.438 µM
GI50 (NCI-H460 [3]; read-out: pGI50 (converted)): 0.437 µM
TGI (NCI-H460 [3]; read-out: pTGI (converted)): 4.47 µM
growth at 10 µM (HT-29): 11.8%
growth at 10 µM (NCI-H226): 94.1%
growth at 10 µM (NCI-H460 [4]): 12.6%
growth at 10 µM (HL-60(TB) [5]): -4.27%
growth at 10 µM (SK-MEL-28): 49.4%
Activity (NCI-H522): inactive
growth at 10 µM (PC-3): 35%
LC50 (HOP-62): 70.8 µM
GI50 (HOP-62; read-out: GI50): 2.48 µM
GI50 (HOP-62; read-out: pGI50 (converted)): 2.45 µM
TGI (HOP-62; read-out: pTGI (converted)): 22.4 µM
LC50 (MOLT-4): > 100 µM
GI50 (MOLT-4; read-out: GI50): 0.573 µM
GI50 (MOLT-4; read-out: pGI50 (converted)): 0.575 µM
TGI (MOLT-4; read-out: pTGI): > 100 µM
growth at 10 µM (HOP-92): 65.8%
growth at 10 µM (UO-31): 38.4%
LC50 (MDA-MB-435 [6]): > 100 µM
GI50 (MDA-MB-435 [6]; read-out: GI50): 0.223 µM
GI50 (MDA-MB-435 [6]; read-out: pGI50 (converted)): 0.224 µM
TGI (MDA-MB-435 [6]; read-out: pTGI (converted)): 2.19 µM
growth at 10 µM (NCI/ADR-RES): 1%
growth at 10 µM (RPMI-8226): -29.9%
LC50 (RXF 393): > 100 µM
GI50 (RXF 393; read-out: GI50): 3.51 µM
GI50 (RXF 393; read-out: pGI50 (converted)): 3.55 µM
TGI (RXF 393; read-out: pTGI (converted)): 28.2 µM

Reference: ChEMBL document CHEMBL1944532, “Synthesis and evaluation of anticancer activity of some novel 6-aryl-2-(p-sulfamylphenyl)-pyridazin-3(2H)-ones” (Eur J Med Chem, 2012)
